Measured values: ChEMBL document CHEMBL5678806, “NMS-P937, an orally available, specific small-molecule polo-like kinase 1 inhibitor with antitumor activity in solid and hematologic malignancies” (Mol Cancer Ther, 2012)
Active and inactive are the calls of the source. The calls are words filed in the database; no cut-off is given here.

Legend:
[1] = target: PDPK1, 3-phosphoinositide-dependent protein kinase 1 (Homo sapiens) (UniProt O15530); experiment: Inhibition of N-terminal His6-tagged recombinant human PDK1 (52 to end residues) expressed in baculovirus infected Sf21 cells assessed as residual activity at 1 uM relative to control
Sequence of PDPK1, 3-phosphoinositide-dependent protein kinase 1 (Homo sapiens) (O15530 whole entry, looked up): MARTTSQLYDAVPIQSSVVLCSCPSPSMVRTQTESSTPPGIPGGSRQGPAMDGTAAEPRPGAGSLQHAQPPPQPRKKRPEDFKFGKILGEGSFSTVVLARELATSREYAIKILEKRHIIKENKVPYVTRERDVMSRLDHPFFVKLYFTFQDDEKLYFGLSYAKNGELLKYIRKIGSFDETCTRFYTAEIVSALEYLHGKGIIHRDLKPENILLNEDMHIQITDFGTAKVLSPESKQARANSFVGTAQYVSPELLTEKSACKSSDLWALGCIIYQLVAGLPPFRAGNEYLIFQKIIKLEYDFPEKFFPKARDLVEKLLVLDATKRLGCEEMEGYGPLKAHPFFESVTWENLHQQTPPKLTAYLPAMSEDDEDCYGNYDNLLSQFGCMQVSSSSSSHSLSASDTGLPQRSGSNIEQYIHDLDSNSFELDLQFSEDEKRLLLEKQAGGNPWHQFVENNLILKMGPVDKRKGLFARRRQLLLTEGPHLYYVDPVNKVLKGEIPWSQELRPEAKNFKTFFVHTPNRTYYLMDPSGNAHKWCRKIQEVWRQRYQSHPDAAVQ

[2] = target: Epidermal growth factor receptor (Homo sapiens, UniProt P00533); experiment: Inhibition of EGFR1 (unknown origin) in presence of [gamma-33P]ATP
[3] = target: Protein kinase C delta type (Homo sapiens) (UniProt Q05655); experiment: Inhibition of N-terminal His6-tagged recombinant human PKCdelta (2 to end residues) expressed in Sf21 cells assessed as residual activity at 1 uM relative to control
Sequence of Protein kinase C delta type (Homo sapiens) (Q05655 whole entry, looked up): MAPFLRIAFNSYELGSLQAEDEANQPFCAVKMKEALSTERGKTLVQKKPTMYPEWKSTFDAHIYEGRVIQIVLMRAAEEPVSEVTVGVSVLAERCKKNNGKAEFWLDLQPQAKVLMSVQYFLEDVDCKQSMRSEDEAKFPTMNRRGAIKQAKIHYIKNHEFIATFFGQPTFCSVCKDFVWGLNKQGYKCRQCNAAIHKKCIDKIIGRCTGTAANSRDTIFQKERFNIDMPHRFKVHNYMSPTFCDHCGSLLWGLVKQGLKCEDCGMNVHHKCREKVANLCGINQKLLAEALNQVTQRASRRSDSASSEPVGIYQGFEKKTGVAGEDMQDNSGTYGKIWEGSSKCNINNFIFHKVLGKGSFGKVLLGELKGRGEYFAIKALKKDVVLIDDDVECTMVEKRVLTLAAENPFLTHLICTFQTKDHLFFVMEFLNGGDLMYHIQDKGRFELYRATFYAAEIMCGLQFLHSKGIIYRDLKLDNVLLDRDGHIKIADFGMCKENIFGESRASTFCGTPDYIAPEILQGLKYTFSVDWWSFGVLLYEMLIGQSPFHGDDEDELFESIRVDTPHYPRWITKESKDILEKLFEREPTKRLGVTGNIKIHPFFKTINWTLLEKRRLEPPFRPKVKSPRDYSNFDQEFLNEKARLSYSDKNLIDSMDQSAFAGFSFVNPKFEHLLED

[4] = AUC in male cynomolgus monkey at 5 mg/kg, iv by LC-MS analysis; type: ADME, organism-based, Macaca fascicularis; conditions: in vivo
M14 = experiment: Antiproliferative activity against human M14 cells assessed as inhibition of cell growth incubated for 72 hrs by cell-titer glo assay; type: functional, cell-based; conditions: M14, 72 h
How it was run: (§1)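 Cells seeded at 10,000–30,000/cm² (adherent) or 100,000/mL (nonadherent) in medium with 10% fetal calf serum; after 24 h, treated in duplicate with serial dilutions for 72 h. Viable cell number read by CellTiter-Glo luminescence; IC50 from sigmoidal fit; at least two independent experiments.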

1A9/ptx-22 = experiment: Antiproliferative activity against human 1A9/ptx-22 cells assessed as inhibition of cell growth incubated for 72 hrs by cell-titer glo assay; type: functional, cell-based; conditions: 1A9/ptx-22, 72 h
How it was run: (§2)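 Cells seeded 10,000–30,000/cm² (adherent) or 100,000/mL (suspension) in medium with 10% fetal calf serum; after 24 h treated in duplicate with serial dilutions for 72 h. Viable cells read by CellTiter-Glo luminescence; IC50 from sigmoidal fit; at least two independent experiments.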

[5] = Oral bioavailability in Beagle dog at 5 mg/kg by LC-MS analysis; type: ADME, organism-based, Canis lupus familiaris; conditions: in vivo
[6] = target: Macrophage-stimulating protein receptor (Homo sapiens) (UniProt Q04912); experiment: Inhibition of N-terminal GST-tagged recombinant human Ron (983 to end residues) expressed in baculovirus infected Sf21 cells assessed as residual activity at 1 uM relative to control
[7] = Volume of distribution at steady state in nu/nu mouse at 10 mg/kg, iv by LC-MS analysis; type: ADME, organism-based; conditions: in vivo, read-out: Vdss
[8] = target: MAP kinase-activated protein kinase 2 (Homo sapiens, UniProt P49137); experiment: Inhibition of MAPKAPK2 (unknown origin) in presence of [gamma-33P]ATP
[9] = target: Maternal embryonic leucine zipper kinase (Homo sapiens) (UniProt Q14680); experiment: Inhibition of MELK (unknown origin) at 10 micromol/L in presence of [gamma-33P]ATP relative to control; conditions: dose 10.0 µmol/L
Sequence of Maternal embryonic leucine zipper kinase (Homo sapiens) (Q14680 whole entry, looked up): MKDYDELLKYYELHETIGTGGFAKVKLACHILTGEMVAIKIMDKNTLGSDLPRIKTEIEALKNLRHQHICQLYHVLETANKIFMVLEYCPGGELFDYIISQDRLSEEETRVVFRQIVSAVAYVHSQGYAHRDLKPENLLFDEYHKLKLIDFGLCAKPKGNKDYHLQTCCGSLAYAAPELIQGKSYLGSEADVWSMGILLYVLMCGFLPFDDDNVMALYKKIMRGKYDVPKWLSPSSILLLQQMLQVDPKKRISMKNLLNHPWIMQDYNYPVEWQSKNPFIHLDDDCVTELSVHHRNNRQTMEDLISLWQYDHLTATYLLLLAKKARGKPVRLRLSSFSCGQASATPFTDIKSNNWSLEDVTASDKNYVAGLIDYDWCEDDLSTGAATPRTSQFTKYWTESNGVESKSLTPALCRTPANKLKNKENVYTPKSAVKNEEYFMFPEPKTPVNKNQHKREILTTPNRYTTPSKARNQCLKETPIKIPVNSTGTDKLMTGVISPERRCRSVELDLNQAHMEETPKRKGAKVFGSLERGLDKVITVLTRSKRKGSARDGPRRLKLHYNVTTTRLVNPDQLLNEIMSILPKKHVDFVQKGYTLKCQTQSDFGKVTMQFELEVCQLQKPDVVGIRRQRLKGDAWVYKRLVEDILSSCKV

SU-DHL10 = experiment: Antiproliferative activity against human SU-DHL-10 cells assessed as inhibition of cell growth incubated for 72 hrs by cell-titer glo assay; type: functional, cell-based; conditions: SU-DHL10, 72 h
[10] = target: Tyrosine-protein kinase SYK (Homo sapiens, UniProt P43405); experiment: Inhibition of SYK (unknown origin) in presence of [gamma-33P]ATP
[11] = target: Inhibitor of nuclear factor kappa-B kinase subunit beta (Homo sapiens, UniProt O14920); experiment: Inhibition of IKK2 (unknown origin) in presence of [gamma-33P]ATP
Sequence of Inhibitor of nuclear factor kappa-B kinase subunit beta (O14920 whole entry): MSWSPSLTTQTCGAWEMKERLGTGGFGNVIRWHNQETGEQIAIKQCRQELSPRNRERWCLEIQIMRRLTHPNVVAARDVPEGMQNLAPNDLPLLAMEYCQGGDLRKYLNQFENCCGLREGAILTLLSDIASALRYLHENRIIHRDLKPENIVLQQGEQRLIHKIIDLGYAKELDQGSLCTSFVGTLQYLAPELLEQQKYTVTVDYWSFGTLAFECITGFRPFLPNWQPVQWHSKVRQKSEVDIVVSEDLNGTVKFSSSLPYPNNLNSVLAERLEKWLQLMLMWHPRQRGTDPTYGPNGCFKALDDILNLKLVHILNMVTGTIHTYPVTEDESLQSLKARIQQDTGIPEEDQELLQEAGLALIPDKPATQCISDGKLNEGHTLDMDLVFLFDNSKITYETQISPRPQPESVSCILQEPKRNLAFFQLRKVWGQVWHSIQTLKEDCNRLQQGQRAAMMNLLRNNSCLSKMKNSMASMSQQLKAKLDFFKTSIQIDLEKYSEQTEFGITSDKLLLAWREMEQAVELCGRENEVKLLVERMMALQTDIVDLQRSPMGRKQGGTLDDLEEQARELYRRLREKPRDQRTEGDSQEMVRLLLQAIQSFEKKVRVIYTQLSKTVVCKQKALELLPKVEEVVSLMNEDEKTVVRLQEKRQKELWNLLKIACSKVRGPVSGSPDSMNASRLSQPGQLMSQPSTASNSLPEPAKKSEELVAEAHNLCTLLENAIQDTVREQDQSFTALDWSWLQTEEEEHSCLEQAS

A2780 = experiment: Induction of mitosis in human A2780 cells xenografted in nu/nu mouse assessed as increased NPM phosphorylation on Thr199 at 60 mg/kg, po administered for 2 to 6 hrs by immunohistochemistry analysis; type: functional, organism-based; conditions: time 2-6 hrs
A-375 = experiment: Antiproliferative activity against human A-375 cells assessed as inhibition of cell growth incubated for 72 hrs by cell-titer glo assay; type: functional, cell-based; conditions: A-375, 72 h
How it was run: as §2

HCC78 = experiment: Antiproliferative activity against human HCC78 cells assessed as inhibition of cell growth incubated for 72 hrs by cell-titer glo assay; type: functional, cell-based; conditions: HCC78, 72 h
How it was run: as §1

HCC1419 = experiment: Antiproliferative activity against human HCC1419 cells assessed as inhibition of cell growth incubated for 72 hrs by cell-titer glo assay; type: functional, cell-based; conditions: HCC1419, 72 h
How it was run: as §1

Casein kinase 2 = Casein kinase 2 (Homo sapiens, UniProt P67870+P68400+P19784+Q8NEV1); experiment: Inhibition of CK2 (unknown origin) in presence of [gamma-33P]ATP; type: protein assay
[12] = target: Eukaryotic translation initiation factor 2-alpha kinase 3 (Homo sapiens, UniProt Q9NZJ5); experiment: Inhibition of PERK (unknown origin) in presence of [gamma-33P]ATP
[13] = target: Hepatocyte growth factor receptor (Homo sapiens, UniProt P08581); experiment: Inhibition of MET (unknown origin) in presence of [gamma-33P]ATP
Sequence of Hepatocyte growth factor receptor (P08581 whole entry): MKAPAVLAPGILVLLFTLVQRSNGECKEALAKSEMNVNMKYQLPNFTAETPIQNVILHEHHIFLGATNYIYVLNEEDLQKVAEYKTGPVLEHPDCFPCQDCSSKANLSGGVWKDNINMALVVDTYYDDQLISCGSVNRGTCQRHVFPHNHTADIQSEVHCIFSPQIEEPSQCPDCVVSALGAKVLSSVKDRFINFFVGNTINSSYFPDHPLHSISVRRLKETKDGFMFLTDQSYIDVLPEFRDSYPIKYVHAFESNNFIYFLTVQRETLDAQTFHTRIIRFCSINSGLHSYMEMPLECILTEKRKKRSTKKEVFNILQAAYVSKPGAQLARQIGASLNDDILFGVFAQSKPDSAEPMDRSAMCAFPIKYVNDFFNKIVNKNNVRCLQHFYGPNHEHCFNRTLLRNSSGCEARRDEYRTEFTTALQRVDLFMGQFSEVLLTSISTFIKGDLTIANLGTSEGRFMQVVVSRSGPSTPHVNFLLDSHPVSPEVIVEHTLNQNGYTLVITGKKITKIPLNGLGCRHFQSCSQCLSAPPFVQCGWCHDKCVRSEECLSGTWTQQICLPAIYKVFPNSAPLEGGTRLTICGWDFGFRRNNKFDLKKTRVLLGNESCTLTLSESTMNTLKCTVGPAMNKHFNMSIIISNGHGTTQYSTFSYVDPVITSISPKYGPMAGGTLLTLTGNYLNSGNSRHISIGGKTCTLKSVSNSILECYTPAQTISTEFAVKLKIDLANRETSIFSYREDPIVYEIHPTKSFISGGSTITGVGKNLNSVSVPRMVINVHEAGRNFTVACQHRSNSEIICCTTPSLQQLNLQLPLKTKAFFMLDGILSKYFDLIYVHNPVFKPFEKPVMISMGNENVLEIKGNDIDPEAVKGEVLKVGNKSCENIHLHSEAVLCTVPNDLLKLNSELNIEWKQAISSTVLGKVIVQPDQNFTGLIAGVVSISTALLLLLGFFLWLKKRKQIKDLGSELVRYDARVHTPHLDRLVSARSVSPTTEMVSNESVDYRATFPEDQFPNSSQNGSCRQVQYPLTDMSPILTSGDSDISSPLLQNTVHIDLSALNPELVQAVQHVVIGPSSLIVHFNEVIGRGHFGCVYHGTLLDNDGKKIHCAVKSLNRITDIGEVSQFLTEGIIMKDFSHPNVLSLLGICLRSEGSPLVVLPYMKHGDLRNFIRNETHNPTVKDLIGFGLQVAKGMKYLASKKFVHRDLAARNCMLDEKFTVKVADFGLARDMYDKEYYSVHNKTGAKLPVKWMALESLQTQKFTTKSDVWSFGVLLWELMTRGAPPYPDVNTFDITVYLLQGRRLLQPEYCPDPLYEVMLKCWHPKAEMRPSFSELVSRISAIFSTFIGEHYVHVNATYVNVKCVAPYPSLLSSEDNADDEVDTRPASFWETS

NCI-H889 = experiment: Antiproliferative activity against human NCI-H889 cells assessed as inhibition of cell growth incubated for 72 hrs by cell-titer glo assay; type: functional, cell-based; conditions: NCI-H889, 72 h
How it was run: (§3)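 Cells from ATCC or ECACC, kept in supplier-recommended medium with 1% penicillin-streptomycin at 37°C, 5% CO₂. Seeded at 10,000–30,000/cm² (adherent) or 100,000/mL (nonadherent) in medium with 10% fetal calf serum. Dosed after 24 h in duplicate with serial dilutions. Viable cells read by CellTiter-Glo 72 h later. IC50 from sigmoidal fit. At least two independent experiments.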

NCI/ADR-RES = experiment: Antiproliferative activity against human NCI/ADR-RES cells assessed as inhibition of cell growth incubated for 72 hrs by cell-titer glo assay; type: functional, cell-based
How it was run: as §3

NALM-6 = experiment: Antiproliferative activity against human NALM-6 cells assessed as inhibition of cell growth incubated for 72 hrs by cell-titer glo assay; type: functional, cell-based; conditions: NALM-6, 72 h
How it was run: as §3

[14] = target: Tyrosine-protein kinase Fgr (Homo sapiens) (UniProt P09769); experiment: Inhibition of N-terminal His6-tagged recombinant human Fgr (2 to end residues) expressed in baculovirus infected Sf21 cells assessed as residual activity at 0.1 uM relative to control
Sequence of Tyrosine-protein kinase Fgr (Homo sapiens) (P09769 2-529 limits assumed): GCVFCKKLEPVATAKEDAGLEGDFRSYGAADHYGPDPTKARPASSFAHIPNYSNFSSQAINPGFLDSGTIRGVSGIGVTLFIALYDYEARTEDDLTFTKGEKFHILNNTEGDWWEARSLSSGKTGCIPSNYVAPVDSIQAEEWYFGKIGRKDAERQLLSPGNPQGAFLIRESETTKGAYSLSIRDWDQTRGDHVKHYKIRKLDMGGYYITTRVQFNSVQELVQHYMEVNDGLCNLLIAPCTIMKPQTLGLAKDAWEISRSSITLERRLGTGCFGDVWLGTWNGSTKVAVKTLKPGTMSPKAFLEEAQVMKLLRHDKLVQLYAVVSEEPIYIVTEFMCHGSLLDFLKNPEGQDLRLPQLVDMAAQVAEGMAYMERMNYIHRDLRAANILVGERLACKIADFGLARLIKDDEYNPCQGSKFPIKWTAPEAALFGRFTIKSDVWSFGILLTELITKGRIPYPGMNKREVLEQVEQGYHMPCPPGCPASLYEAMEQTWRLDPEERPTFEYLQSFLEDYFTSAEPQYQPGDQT

[15] = Inhibition of CDK2/CycA (unknown origin) in presence of [gamma-33P]ATP; set-up: species or system Homo sapiens
SKM-1 = experiment: Antiproliferative activity against human SKM-1 cells assessed as inhibition of cell growth incubated for 72 hrs by cell-titer glo assay; type: functional, cell-based; conditions: SKM-1, 72 h
Insulin receptor = Insulin receptor (Homo sapiens, UniProt P06213); experiment: Inhibition of IR (unknown origin) in presence of [gamma-33P]ATP
[16] = target: Serine/threonine-protein kinase Nek3 (Homo sapiens) (UniProt P51956); experiment: Inhibition of N-terminal 6His-tagged recombinant full length human NEK3 expressed in baculovirus infected Sf21 cells assessed as residual activity at 1 uM relative to control
Sequence of Serine/threonine-protein kinase Nek3 (Homo sapiens) (P51956 whole entry): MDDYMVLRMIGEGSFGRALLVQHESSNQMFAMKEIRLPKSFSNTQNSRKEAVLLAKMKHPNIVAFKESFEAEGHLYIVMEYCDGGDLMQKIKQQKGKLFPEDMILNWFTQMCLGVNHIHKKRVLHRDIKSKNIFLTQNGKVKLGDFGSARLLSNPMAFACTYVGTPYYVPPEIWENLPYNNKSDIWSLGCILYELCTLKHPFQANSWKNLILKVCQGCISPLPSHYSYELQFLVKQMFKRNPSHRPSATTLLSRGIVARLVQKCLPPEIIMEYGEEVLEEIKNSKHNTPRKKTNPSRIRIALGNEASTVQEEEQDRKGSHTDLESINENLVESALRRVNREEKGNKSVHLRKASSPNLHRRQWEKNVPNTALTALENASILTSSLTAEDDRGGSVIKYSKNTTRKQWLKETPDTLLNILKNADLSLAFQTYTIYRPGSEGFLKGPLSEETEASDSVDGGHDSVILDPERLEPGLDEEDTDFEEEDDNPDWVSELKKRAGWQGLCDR

[17] = Antitumor activity against human Acute myeloid leukemic cell xenografted in nu/nu mouse assessed as increase in median survival time at 120 mg/kg, po administered for 2 days and measured after 5 days (reference value: 36 days); type: functional, Leukemia cell; conditions: time 2 day
[18] = target: Fibroblast growth factor receptor 4 (Homo sapiens) (UniProt P22455); experiment: Inhibition of N-terminal His6-tagged recombinant human FGFR4 (442 to 755 residues) expressed in baculovirus infected Sf21 cells assessed as residual activity at 1 uM relative to control

## CN1CCN(c2ccc(OC(F)(F)F)c(Nc3ncc4c(n3)-c3c(c(C(N)=O)nn3CCO)CC4)c2)CC1 [ONVANSERTIB]
[1]
  Activity: 144%
[2]
  IC50: > 10000 nM
[3]
  Activity: 93%
[4]
  AUC: 14.1 µM·h
M14
  IC50: 67 nM
1A9/ptx-22
  IC50: 65 nM
[5]
  F: 63%
[6]
  Activity: 42%
[7]
  Vd: 1.7 L/kg
[8]
  IC50: > 10000 nM
[9]
  inhibition: 95.5%
SU-DHL10
  IC50: 43 nM
[10]
  IC50: > 10000 nM
[11]
  IC50: > 10000 nM
A2780
  Activity: Active
A-375
  IC50: 40 nM
HCC78
  IC50: 340 nM
HCC1419
  IC50: 42 nM
Casein kinase 2
  IC50: 826 nM
[12]
  IC50: > 10000 nM
[13]
  IC50: > 10000 nM
NCI-H889
  IC50: 135 nM
NCI/ADR-RES
  IC50: 1210 nM
NALM-6
  IC50: 61 nM
[14]
  Activity: 93%
[15]
  IC50: > 10000 nM
SKM-1
  IC50: 60 nM
Insulin receptor
  IC50: > 10000 nM
[16]
  Activity: 118%
[17]
  Time: 50 days
[18]
  Activity: 90%
